Test results as given in ChEMBL document CHEMBL3997811.
Active and inactive are the calls of the source. The rule behind the calls is not given here.

How the values were obtained:
[1] = tested on: Matrix protein 2 (Influenza A virus (A/Udorn/307/1972(H3N2))), P0DOF8 [S31N]; test: Inhibition of Influenza A virus amantadine-resistant M2 proton channel S31N mutant expressed in Xenopus laevis oocyte at 100 uM at pH 5.5 after 2 mins by two-electrode patch clamp assay relative to control
Outline: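 Xenopus laevis oocytes microinjected with RNA for AM2-WT or AM2-S31N; channel activated at pH 5.5; two-electrode voltage clamp current recorded after 2 min exposure to 100 μM compound; expressed as percent current inhibition; three repeats on different oocytes, mean reported.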

[2] = Antiviral activity against amantadine-resistant Influenza A virus A/California/07/2009 (H1N1) expressing M2 proton channel S31N mutant infected in MDCK cells harboring ST6Gal1 gene assessed as reduction in plaque formation at 10 uM measured after 2 days post infection by crystal violet staining based assay relative to control; type: functional; set-up: scale not given: the % may be the effect or the level left
Outline: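 ST6Gal I-expressing MDCK monolayers infected with ~100 pfu in DMEM/0.5% BSA, 1 h at 4 °C then 1 h at 37 °C; inoculum removed, PBS wash, overlay of DMEM with 1.2% Avicel and NAT (2.0 μg/mL) containing compound at 10 μM; 2-day incubation; plaque formation expressed as percent of DMSO control.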

[3] = (§1) Antiviral activity against amantadine-resistant Influenza A virus A/California/07/2009 (H1N1) expressing M2 proton channel S31N mutant infected in MDCK cells harboring ST6Gal1 gene assessed as reduction in plaque formation measured after 2 days post infection by crystal violet staining based; type: functional, cell-based
[4] = tested on: Influenza A virus (A/California/07/2009(H1N1)); test: as §1; type: functional, cell-based
[5] = tested on: Influenza A virus (A/California/07/2009(H1N1)); test: as §1, with “formation up to 30 uM” for “formation”; type: functional, cell-based
[6] = tested on: Influenza A virus; test: Antiviral activity against multidrug-resistant Influenza A virus A/Switzerland/9715293/2013 (H3N2) expressing M2 proton channel S31N mutant infected in MDCK cells harboring ST6Gal1 gene assessed as reduction in plaque formation measured after 2 days post infection by crystal violet staining based; type: functional, cell-based
[7] = Antiviral activity against amantadine/oseltamivir-resistant Influenza A virus A/Washington/29/2009 (H1N1) expressing AM2-S31N/neuraminidase-H275Y mutant infected in MDCK cells harboring ST6Gal1 gene assessed as reduction in plaque formation measured after 2 days post infection by crystal violet staining based; type: functional, cell-based

Row | SMILES | inhibition [1] | Activity [2] | EC50 [3] | Activity [4] | Activity [5] | EC50 [6] | EC50 [7]
1 | CSc1cccc(-c2cc(CNC34CC5CC(CC(C5)C3)C4)no2)c1 | 69.6% | 56.3% | – | – | – | – | –
2 | c1ccc2c(-c3cc(CNC45CC6CC(CC(C6)C4)C5)no3)cccc2c1 | 56.8% | 36.1% | – | – | – | – | –
3 | NC(=O)c1ccc(-c2cc(CNC34CC5CC(CC(C5)C3)C4)no2)cc1 | 47.4% | 57.1% | – | – | – | – | –
4 | COC(=O)c1ccc(-c2cc(CNC34CC5CC(CC(C5)C3)C4)no2)cc1 | 73.6% | 24.1% | – | – | – | – | –
5 | CSc1ccccc1-c1cc(CNC23CC4CC(CC(O)(C4)C2)C3)no1 | 90.6% | 9.2% | 1200 nM | Dose-dependent effect | – | – | –
6 | c1ccc(-c2cc(CNC34CC5CC(CC(C5)C3)C4)no2)cc1 | – | 13.5% | 300 nM | Dose-dependent effect | – | – | –
7 | Clc1cc(-c2cc(CNC34CC5CC(CC(C5)C3)C4)no2)cs1 | 87.9% | 10.9% | – | – | – | – | –
8 | COc1sccc1-c1cc(CNC23CC4CC(CC(C4)C2)C3)no1 | 94.2% | 7.2% | – | – | – | – | –
9 | CS(=O)(=O)c1ccccc1-c1cc(CNC23CC4CC(CC(C4)C2)C3)no1 | 9.8% | 110% | – | – | – | – | –
10 | OC12CC3CC(C1)CC(NCc1cc(-c4cc(Cl)sc4Cl)on1)(C3)C2 | 89.9% | 13.7% | – | – | inactive | – | –
11 | COc1ccc(-c2cc(CNC34CC5CC(CC(C5)C3)C4)no2)cn1 | 58% | 21.7% | – | – | – | – | –
12 | OC12CC3CC(C1)CC(NCc1cc(-c4ccccc4Cl)on1)(C3)C2 | 87.1% | 8.3% | 900 nM | Dose-dependent effect | – | – | –
13 | Clc1cc(-c2cc(CNC34CC5CC(CC(C5)C3)C4)no2)c(Cl)s1 | 87.7% | 10.1% | – | – | – | – | –
14 | COc1ccccc1-c1cc(CNC23CC4CC(CC(C4)C2)C3)no1 | 51.8% | 62.1% | – | – | – | – | –
15 | FC(F)(F)Oc1cccc(-c2cc(CNC34CC5CC(CC(C5)C3)C4)no2)c1 | 56.7% | 72.7% | – | – | – | – | –
16 | c1cncc(-c2cc(CNC34CC5CC(CC(C5)C3)C4)no2)c1 | 53% | 105.5% | – | – | – | – | –
17 | N#Cc1ccc(-c2cc(CNC34CC5CC(CC(C5)C3)C4)no2)cc1 | 72.2% | 28% | – | – | – | – | –
18 | Oc1ccccc1-c1cc(CNC23CC4CC(CC(C4)C2)C3)no1 | 71.5% | 3.4% | 500 nM | Dose-dependent effect | – | – | –
19 | c1ccc(-c2ccc(-c3cc(CNC45CC6CC(CC(C6)C4)C5)no3)cc2)cc1 | 45.6% | 36% | – | – | – | – | –
20 | CN(C)c1ccc(-c2cc(CNC34CC5CC(CC(C5)C3)C4)no2)cc1 | 83.2% | 35.7% | – | – | – | – | –
21 | Clc1ccc(-c2cc(CNC34CC5CC(CC(C5)C3)C4)no2)s1 | 78.8% | 0% | – | Dose-dependent effect | – | 200 nM | 200 nM
